Where “and” joins values, the source holds several entries; their conditions need not be identical. Equal entries are not always repeated. Marks after values point to notes of the source that are not given here.
Experiments:
[1] = Growth of uninfected HFF cells; type: cell-based, human; conditions: human, HFF cells (fibroblasts)
HFF cells = experiment: Growth of uninfected HFF cells; type: cell-based, human
Vero cells = experiment: Growth of uninfected Vero cells, MTS; type: cell-based, African Green monkey
In short: (§1)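 Cells were plated in 96-well plates in medium holding serial dilutions of test compound, 1 nM to 10 μM, with DMSO ≤1% (v/v) final. Growth was read by MTS after 72 h at 37 °C: 2 h with reagent plus phenazine methosulfate, then A490. K and Imax came from a fit to a modified Hill equation. Vero cells are African Green monkey.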

HIV-1 = HIV-1 infection in PBMCs; type: cell-based
EBV = experiment: Lytic replication of EBV induced by sodium butyrate and PMA in P3HR1 cells; type: cell-based
[2] = Growth of activated primary CD4 T cells, CTG; type: cell-based; conditions: human, CC50, host primary cell growth
W12-20850 cells = experiment: Growth of W12-20850 cells, actin DNA by qPCR; type: cell-based, human
HPV-16 = experiment: HPV DNA by qPCR in HKC/HPV16 cells; type: cell-based
HEK293 = experiment: Growth of HEK293; type: cell-based, human
In short: (§2)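 Cell lines carrying integrated viral genomes were plated in 96-well plates in medium with test compound. Growth was read by ATP luminescence (CellTiter-Glo) for HEK293 and WI38 VA13, and by MTS reduction (A490 after 2 h at 37 °C) for Namalwa, W12 20861, SiHa, Caski and HeLa. K and Imax came from a fit to a modified Hill equation.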

WI38 VA13 = experiment: Growth of WI38 VA13; type: cell-based, human
In short: as §2

Namalwa = experiment: Growth of Namalwa; type: cell-based, human; conditions: 72 h
In short: as §2

Caski = experiment: Growth of Caski; type: cell-based, human; conditions: 72 h
In short: as §2

Molt4 = experiment: Growth of Molt4, MTS; type: cell-based, human
In short: as §1

[3] = Growth of activated PBMC, MTS; type: cell-based; conditions: human, activated PBMCs
In short: (§3)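 Primary cells were plated in 96-well plates with serial dilutions of test compound, 3 nM to 100 μM, for 72 h at 37 °C. Read-out was CTG for resting B and CD4 T cells and MTS for PBMC, WI38 and HUVEC. Purity was 90–95% for B cells and 97% for CD4 cells. Activated PBMCs were stimulated with phytohemagglutinin plus IL2.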

[4] = Growth of resting B cells, CTG; type: cell-based; conditions: human
In short: as §3

IM9 cells = experiment: Apoptosis assay; type: cell-based, human; conditions: IM9, 20 h exposure
In short: (§4)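 Apoptosis read as cytoplasmic histone-associated DNA fragments with a Cell Death Detection ELISA kit. Exposure was 20 h for IM9 and MT4 and 40 h for W12 and U937. A405 was read kinetically at 30 °C, and the rate per hour came from linear regression of the linear portion. A Fas-activating antibody was the positive control.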

W12 cells = experiment: Apoptosis assay; type: cell-based, human; conditions: W12, 40 h exposure
In short: as §4

U937 cells = experiment: Apoptosis assay; type: cell-based, human; conditions: U937, 40 h exposure
In short: as §4

HKC cells = experiment: mRNA measurement by RT-qPCR in HKC cells; type: cell-based, human; conditions: for Fold increase due to GSK983, ABCD1 mRNA / Fold increase due to GSK983, ABCG1 mRNA / Fold increase due to GSK983, ADAMTS5 mRNA / Fold increase due to GSK983, BIK mRNA / Fold increase due to GSK983, MDM2 mRNA / Fold increase due to GSK983, MGP mRNA / Fold increase due to GSK983, CDKN1A mRNA / Fold increase due to GSK983, CSF2 mRNA / Fold increase due to GSK983, IFI6 mRNA / Fold increase due to GSK983, IFI16 mRNA / Fold increase due to GSK983, MMP1 mRNA / Fold increase due to GSK983, IRF3 mRNA / Fold increase due to GSK983, IRF9 mRNA: HKC cells
immortalized cell lines = experiment: Growth of immortalized cell lines; type: cell-based
HPV = experiment: Viral DNA levels in the three HPV-infected cell lines; type: cell-based; conditions: read-out: K values, viral DNA levels
[5] = test system: cell lines immortalized by non-viral transformation events; experiment: Growth of cell lines immortalized by non-viral transformation events; type: cell-based; conditions: Homo sapiens, read-out: Median effect concentrations, range
In short: as §1

[6] = 10 nM, 24 h, not significantly different from 1
[7] = 100 nM, 24 h, not significantly different from 1
[8] = 100 nM, 48 h, not significantly different from 1

SMILES: O=C(N[C@@H]1CCCc2c1[nH]c1ccc(Cl)cc21)c1ccccn1 [GSK983, N-[(1R)-6-Chloro-2,3,4,9-tetrahydro-1H-carbazol-1-yl]-2-pyridinecarboxamide]
- CC50 at 72 h [1]: 55000 nM
- K, uninfected host cell growth, MTS (HFF cells; HFF, this experiment (Fig. 2), K ∼ CC50): 35,500 nM
- Growth of the uninfected HFF, as measured by MTS (HFF cells; at concentrations below one micromolar): not inhibited
- Outcome of growth inhibition over time (Vero cells; data not shown): cytostasis
- Imax, uninfected host cell growth, MTS (Vero cells; data of Fig. 3): 37%
- Imax, Growth, MTS (Vero cells; kidney epithelial, 72 h, 4 titrations): 43 ± 1%
- Susceptibility of HIV (HIV-1; at concentrations below 1 μM): not susceptible
- Inhibition of HIV-1 infection in PBMCs (HIV-1; concentration range 1 nM to 100 μM): 50% inhibition in the micromolar range
- Susceptibility of lytic replication of EBV (EBV; at concentrations below 1 μM): not susceptible
- Inhibition of lytic replication of EBV below 10 μM (EBV; below 10 μM, data not shown): No significant inhibition
- Inhibition of lytic replication of EBV (EBV; induced by sodium butyrate and PMA in P3HR1 cells, data not shown): did not inhibit
- CC50 at 72 h [2]: 57000 nM
- EC50 (W12-20850 cells; Homo sapiens, W12-20850, read-out: K, Growth, Actin DNA, qPCR): 6 ± 0.4 nM
- Imax, Growth, Actin DNA, qPCR (W12-20850 cells; W12-20850): 60 ± 1%
- Imax, HPV DNA, qPCR (HPV-16; HKC/HPV16, HPV type 16): 89 ± 2%
- Selectivity index (HPV-16; HPV DNA qPCR in HKC/HPV16 vs HKC): 18,000 ± 5,600
- EC50 (HPV-16; Human papillomavirus 16, read-out: K, HPV DNA, qPCR): 2.2 ± 0.2 nM
- Imax, Growth, CTG (HEK293; HEK293, Adenovirus 5 integrated, 72 h): 52 ± 2%
- EC50 (HEK293; Homo sapiens, HEK293, 72 h, read-out: K, Growth, CTG): 12 ± 2 nM
- EC50 (WI38 VA13; Homo sapiens, WI-38 VA13, 72 h, read-out: K, Growth, CTG): 16 ± 5 nM
- Imax, Growth, CTG (WI38 VA13; WI38 VA13, SV40 integrated, 72 h): 28% and 28 ± 2%
- EC50 (Namalwa; Homo sapiens, read-out: K, Growth, MTS): 10 ± 2 nM
- Imax, Growth, MTS (Namalwa; Namalwa, EBV integrated): 66% and 66 ± 2.5%
- Imax, Growth, MTS (Caski; Caski, HPV16 integrated): 33 ± 1.5%
- EC50 (Caski; Homo sapiens, Ca-Ski, read-out: K, Growth, MTS): 32 ± 6 nM
- EC50 (Molt4; Homo sapiens, MOLT-4, 72 h, read-out: K, growth, MTS): 13 ± 1.3 nM
- Imax, Growth, MTS (Molt4; Molt4, T lymphoblast, 72 h): 85 ± 2%
- CC50 at 72 h [3]: 224000 nM
- CC50 at 72 h [4]: > 10000 nM
- Apoptosis (IM9 cells): induced apoptosis
- Apoptosis (W12 cells): apoptosis did not occur
- Apoptosis (U937 cells): apoptosis did not occur
- Fold increase due to GSK983, ABCD1 mRNA (HKC cells; 10 nM, 24 h): 2.0 fold
- Fold increase due to GSK983, ABCG1 mRNA (HKC cells; 10 nM, 24 h): 2.5 fold
- Fold increase due to GSK983, ADAMTS5 mRNA (HKC cells; 10 nM, 24 h): 2.6 fold
- Fold increase due to GSK983, BIK mRNA (HKC cells; 10 nM, 24 h): 2.2 fold
- Fold increase due to GSK983, MDM2 mRNA (HKC cells; 10 nM, 24 h): 2.1 fold
- Fold increase due to GSK983, MGP mRNA (HKC cells; 10 nM, 24 h): 1.9 fold
- Fold increase due to GSK983, CDKN1A mRNA (HKC cells; [6]): 1.7 ^b fold
- Fold increase due to GSK983, CSF2 mRNA (HKC cells; [6]): 1 ^b fold
- Fold increase due to GSK983, IFI6 mRNA (HKC cells; [6]): 1.3 ^b fold
- Fold increase due to GSK983, IFI16 mRNA (HKC cells; [6]): 2.3 ^b fold
- Fold increase due to GSK983, MMP1 mRNA (HKC cells; [6]): 5.8 ^b fold
- Fold increase due to GSK983, ABCD1 mRNA (HKC cells; 10 nM, 48 h): 4.5 fold
- Fold increase due to GSK983, ABCG1 mRNA (HKC cells; 10 nM, 48 h): 3.1 fold
- Fold increase due to GSK983, ADAMTS5 mRNA (HKC cells; 10 nM, 48 h): 2.3 fold
- Fold increase due to GSK983, BIK mRNA (HKC cells; 10 nM, 48 h): 1.8 fold
- Fold increase due to GSK983, CDKN1A mRNA (HKC cells; 10 nM, 48 h): 1.6 fold
- Fold increase due to GSK983, CSF2 mRNA (HKC cells; 10 nM, 48 h): 4.1 fold
- Fold increase due to GSK983, IFI16 mRNA (HKC cells; 10 nM, 48 h): 2.7 fold
- Fold increase due to GSK983, IRF3 mRNA (HKC cells; 10 nM, 48 h): 2.4 fold
- Fold increase due to GSK983, MDM2 mRNA (HKC cells; 10 nM, 48 h): 3.2 fold
- Fold increase due to GSK983, MGP mRNA (HKC cells; 10 nM, 48 h): 2.9 fold
- Fold increase due to GSK983, MMP1 mRNA (HKC cells; 10 nM, 48 h): 2.2 fold
- Fold increase due to GSK983, IRF9 mRNA (HKC cells; 10 nM, 48 h, not significantly different from 1): 1.5 ^b fold
- Fold increase due to GSK983, ABCD1 mRNA (HKC cells; 100 nM, 24 h): 2.3 fold
- Fold increase due to GSK983, ABCG1 mRNA (HKC cells; 100 nM, 24 h): 5.0 fold
- Fold increase due to GSK983, BIK mRNA (HKC cells; 100 nM, 24 h): 2.3 fold
- Fold increase due to GSK983, CDKN1A mRNA (HKC cells; 100 nM, 24 h): 1.8 fold
- Fold increase due to GSK983, CSF2 mRNA (HKC cells; 100 nM, 24 h): 2.8 fold
- Fold increase due to GSK983, IRF9 mRNA (HKC cells; 100 nM, 24 h): 1.6 fold
- Fold increase due to GSK983, MDM2 mRNA (HKC cells; 100 nM, 24 h): 2.4 fold
- Fold increase due to GSK983, MGP mRNA (HKC cells; 100 nM, 24 h): 2.0 fold
- Fold increase due to GSK983, ADAMTS5 mRNA (HKC cells; [7]): 1.3 ^b fold
- Fold increase due to GSK983, IFI6 mRNA (HKC cells; [7]): 1.1 ^b fold
- Fold increase due to GSK983, IRF3 mRNA (HKC cells; [7]): 1.1 ^b fold
- Fold increase due to GSK983, MMP1 mRNA (HKC cells; [7]): 5.2 ^b fold
- Fold increase due to GSK983, ABCD1 mRNA (HKC cells; 100 nM, 48 h): 3.7 fold
- Fold increase due to GSK983, ABCG1 mRNA (HKC cells; 100 nM, 48 h): 4.8 fold
- Fold increase due to GSK983, ADAMTS5 mRNA (HKC cells; 100 nM, 48 h): 7.5 fold
- Fold increase due to GSK983, BIK mRNA (HKC cells; 100 nM, 48 h): 3.7 fold
- Fold increase due to GSK983, CDKN1A mRNA (HKC cells; 100 nM, 48 h): 4.3 fold
- Fold increase due to GSK983, CSF2 mRNA (HKC cells; 100 nM, 48 h): 5.8 fold
- Fold increase due to GSK983, MDM2 mRNA (HKC cells; 100 nM, 48 h): 2.9 fold
- Fold increase due to GSK983, MGP mRNA (HKC cells; 100 nM, 48 h): 3.0 fold
- Fold increase due to GSK983, MMP1 mRNA (HKC cells; 100 nM, 48 h): 5.0 fold
- Fold increase due to GSK983, IFI16 mRNA (HKC cells; [8]): 0.8 ^b fold
- Fold increase due to GSK983, IRF3 mRNA (HKC cells; [8]): 0.8 ^b fold
- Fold increase due to GSK983, IRF9 mRNA (HKC cells; [8]): 1.5 ^b fold
- Number of genes of the Pathway Set with significant increases in expression (HKC cells; primary human keratinocytes, at both 10 and 100 nM, 546 genes): 9 genes
- Selectivity index (immortalized cell lines; EBV and HTLV-1 viral-immortalized cell lines vs related primary cells): approximately 1000
- Time after addition of the compound until reduction in growth rate (immortalized cell lines; W12, U937 and IM9 growth curves): approximately 24 h
- Concentrations at which apoptosis or cytostasis is induced (immortalized cell lines; depending on the cell line): over 20 nM
- EC50 (immortalized cell lines; read-out: EC50 values, growth of cell lines immortalized by HTLV-1, EBV, HPV, SV40 and Ad-5): 10 to 40 nM
- EC50 (HPV): 2 to 5 nM
- EC50 [5]: 10 to 50 nM

Source: article PMC7114156 (Antiviral Research, 2009)
